Series [1] is described as follows: Toxicity against Artemia salina larvae. It counts as organism-based. The note with it: in vivo. In outline: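 Quadruplicate wells; mortality counted after 24 and 36 h at 27 °C. LC50 from probit analysis of dose-mortality data from six independent experiments.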
The test system of the next series is Solanum lycopersicum. The series can be described thus: Phytotoxicity in tomato leaf assessed as chlorosis in the leaf at 10^-5 M by tomato cutting assay. It is filed as organism-based. The note with it: in vivo, 10 µM. In outline: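 Young greenhouse tomato plants cut with razor; stems immersed in toxin solutions (10^-3 to 10^-6 M; compound in small MeOH volume diluted with water) 24 h at 22 °C, 12-h photoperiod, fluorescent light. Then moved to distilled water 48 h under same conditions; symptoms (e.g. chlorosis, wilting) scored visually.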

The subject of another series is Candida maltosa. The series can be described thus: Antifungal activity against Candida maltosa ITEM 1639 at 15 ug/disk by paper disk method. It counts as functional. In outline: (§1)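 Agar diffusion: a 0.7% water-agar overlay carrying 10^4 conidia/mL (or yeast cells) is poured on PDA. 6-mm cellulose disks loaded with methanolic compound at 5 or 15 µg/disk are air-dried and applied, with nystatin as comparator. Plates incubated 24-72 h at 25 °C; inhibition halo diameter read from three disks. Agar under each disk is subcultured on PDA to score fungicidal/fungistatic effect. Experiment run twice and averaged.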

A further series relates to Saccharomyces cerevisiae. Kind of series: Antifungal activity against Saccharomyces cerevisiae ITEM 1633 at 15 ug/disk by paper disk method. It counts as functional. The method in brief:
(§2)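 Agar overlay disk diffusion on plant-derived filamentous fungi and yeasts: 0.7% water-agar seeded with 10^4 conidia/mL or a yeast cell suspension, poured over PDA. 6-mm cellulose disks were loaded from methanolic solutions and air-dried, with nystatin as comparator. Plates ran 24-72 h at 25 °C; inhibition halo was measured over three disks. Agar beneath disks was subcultured on PDA to separate fungicidal from fungistatic, scored in four classes; run twice, averaged.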

Series [2] relates to Alternaria alternata. Kind of series: Antifungal activity against Alternaria alternata ITEM 468 at 15 ug/disk by paper disk method. It counts as functional. The method in brief: as §1
In a further series the test system is Penicillium verrucosum. Kind of series: Antifungal activity against Penicillium verrucosum ITEM 439 at 15 ug/disk by paper disk method. It counts as functional. In outline: as §2
For series [3], the system named is Alternaria alternata. Kind of series: Antifungal activity against Alternaria alternata ITEM 526 at 15 ug/disk by paper disk method. It is filed as functional. The method in brief:
as §1

Another series deals with Ascochyta rabiei. Kind of series: Antifungal activity against Ascochyta rabiei ITEM 1067 at 15 ug/disk by paper disk method. It is filed as functional. In outline:
as §1

For series [4], the system named is Alternaria alternata. Kind of series: Antifungal activity against Alternaria alternata ITEM 750 at 15 ug/disk by paper disk method. It is filed as functional. In outline: as §1
The test system of a further series is Kluyveromyces marxianus. Kind of series: Antifungal activity against Kluyveromyces fragilis ITEM 1657 at 15 ug/disk by paper disk method. It counts as functional. The method in brief:
as §2

The subject of series [5] is Colletotrichum gloeosporioides. Kind of series: Antifungal activity against Colletotrichum gloeosporioides ITEM 1729 at 15 ug/disk by paper disk method. It counts as functional. In outline:
as §1

Series [6] deals with Fusarium oxysporum. Kind of series: Antifungal activity against Fusarium oxysporum ITEM 149 at 15 ug/disk by paper disk method. It is filed as functional. The method in brief:
as §1

In another series the test system is Aspergillus flavus. The series can be described thus: Antifungal activity against Aspergillus flavus ITEM 9 at 15 ug/disk by paper disk method. It is filed as functional. The method in brief:
as §1

The test system of series [7] is Wickerhamomyces anomalus. Kind of series: Antifungal activity against Pichia anomala ITEM 1661 at 15 ug/disk by paper disk method. It is filed as functional. The method in brief:
as §2

In series [8] the test system is Meyerozyma guilliermondii. Kind of series: Antifungal activity against Pichia guilliermondii ITEM 1644 at 15 ug/disk by paper disk method. It is filed as functional. The method in brief:
as §2

The test system of series [9] is Meyerozyma guilliermondii. The series can be described thus: Antifungal activity against Candida guilliermondii ITEM 1638 at 15 ug/disk by paper disk method. It counts as functional. In outline: as §1
The subject of the next series is Aspergillus parasiticus. The series can be described thus: Antifungal activity against Aspergillus parasiticus ITEM 11 at 15 ug/disk by paper disk method. It counts as functional. In outline: as §1
Series [10] has as its system Botrytis cinerea. Kind of series: Antifungal activity against Botrytis cinerea at 15 ug/disk by paper disk method. It is filed as functional. In outline:
as §1

The test system of another series is Rhodotorula mucilaginosa. Kind of series: Antifungal activity against Rhodotorula pilimanae at 15 ug/disk by […]. It is filed as functional.
The test system of the next series is Fusarium subglutinans. The series can be described thus: Antifungal activity against Fusarium subglutinans at 15 ug/disk by paper disk method. It is filed as functional. The method in brief:
as §1

For the next series, the system named is Plenodomus tracheiphilus. The series can be described thus: Antifungal activity against Phoma tracheiphilla ITEM 1605 at 15 ug/disk by paper disk method. It counts as functional. The method in brief:
as §2

The test system of series [11] is Alternaria alternata. Kind of series: Antifungal activity against Alternaria alternata ITEM 511 at 15 ug/disk by paper disk method. It counts as functional. The method in brief: as §1
The next series relates to Fusarium incarnatum. Kind of series: Antifungal activity against Fusarium semitectum ITEM 393 at 15 ug/disk by paper disk method. It is filed as functional. In outline: as §1
Another series concerns Alternaria citri. Kind of series: Antifungal activity against Alternaria citri ITEM 466 at 15 ug/disk by paper disk method. It is filed as functional. The method in brief: (§3)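 Agar overlay diffusion: 0.7% water-agar with 10^4 conidia/mL of test fungus poured over PDA; 6-mm cellulose disks impregnated with methanolic compound solution, air-dried. Incubated 25 °C for 24-72 h by fungus; growth-inhibition halo diameter from three replicate disks. Agar under disks then subcultured on PDA to score fungicidal/fungistatic classes. Repeated twice, averaged.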

Series [12] deals with Botrytis cinerea. The series can be described thus: Antifungal activity against Botrytis cinerea ITEM 966 at 15 ug/disk by paper disk method. It counts as functional. In outline: as §1
Series [13] deals with Fusarium oxysporum f. sp. lycopersici. Kind of series: Antifungal activity against Fusarium oxysporum f. sp. lycopersici ITEM 1462 at 15 ug/disk by paper disk method. It is filed as functional. The method in brief:
as §1

For a further series, the system named is Fusarium acuminatum. The series can be described thus: Antifungal activity against Fusarium acuminatum ITEM 795 at 15 ug/disk by paper disk method. It is filed as functional. In outline: as §1
The test system of the next series is Starmera dryadoides. The series can be described thus: Antifungal activity against Pichia dryadoides ITEM 1663 at 15 ug/disk by paper disk method. It is filed as functional. The method in brief: as §2
For series [14], the system named is Cladosporium cladosporioides. Kind of series: Antifungal activity against Cladosporium cladosporioides ITEM 2079 at 15 ug/disk by paper disk method. It is filed as functional. In outline: as §1
For the next series, the system named is Fusarium verticillioides. The series can be described thus: Antifungal activity against Fusarium moniliforme ITEM 1497 at 15 ug/disk by paper disk method. It is filed as functional. The method in brief: as §1
The subject of a further series is Kluyveromyces lactis. Kind of series: Antifungal activity against Kluyveromyces lactis ITEM 1656 at 15 ug/disk by paper disk method. It counts as functional. In outline: as §2
In series [15] the test system is Fusarium oxysporum. The series can be described thus: Antifungal activity against Fusarium oxysporum ITEM 1462 at 15 ug/disk by paper disk method. It is filed as functional. The method in brief: as §1
A further series relates to Cladosporium cucumerinum. The series can be described thus: Antifungal activity against Cladosporium cucumerinum ITEM 2095 at 15 ug/disk by paper disk method. It is filed as functional. The method in brief:
as §1

In the next series the test system is Fusarium graminearum. The series can be described thus: Antifungal activity against Fusarium graminearum ITEM 2 at 15 ug/disk by paper disk method. It counts as functional. In outline: as §3
In the next series the test system is Pichia kluyveri. Kind of series: Antifungal activity against Pichia kluyveri ITEM 1649 at 15 ug/disk by paper disk method. It counts as functional. The method in brief: as §2
In series [16] the test system is Penicillium brevicompactum. The series can be described thus: Antifungal activity against Penicillium brevicompactum ITEM 449 at 15 ug/disk by paper disk method. It counts as functional. In outline: as §2
Series [17] relates to Wickerhamomyces anomalus. The series can be described thus: Antifungal activity against Pichia anomala ITEM 1625 at 15 ug/disk by paper disk method. It is filed as functional. In outline:
as §2

The source of these data is ChEMBL document CHEMBL1155568, “Biological characterization of fusapyrone and deoxyfusapyrone, two bioactive secondary metabolites of Fusarium semitectum” (J Nat Prod, 2000).

Values after ≈ are worked out from the molar mass of the structure shown.

For orientation: LC50 means the concentration lethal to half of the exposed cells or organisms. Read a low LC50 as greater toxicity. `CC(=O)OC[C@@H](C)C1=C(O)C(=O)[C@@]2(C)C/C=C(\C)CC/C=C(\C)CC[C@H](O)/C(C)=C/C[C@H]12` [FUSAPROLIFERIN] had a median lethal concentration (LC50) in series [1] of 23.7 µg/mL (≈ 53.3 µM).
Take `CCCCc1ccc(C(=O)O)nc1` [FUSARIC ACID]: in the series with Solanum lycopersicum, the result was Active.
As for NYSTATIN, the inhibition zone (IZ) is 20 mm in the series on Candida maltosa; 21 mm in the series on Saccharomyces cerevisiae; 30.2 mm in the series on Alternaria alternata [2]; 28.2 mm with Penicillium verrucosum; 28.7 mm in the series with Alternaria alternata [3]; 38.5 mm with Ascochyta rabiei. For the same compound, the inhibition zone (IZ) turned out to be 29.2 mm in the series on Alternaria alternata [4]; 19.5 mm with Kluyveromyces marxianus; 38.2 mm in series [5]; 19.5 mm with Fusarium oxysporum [6]; 29 mm in the series with Aspergillus flavus; 15 mm in the series with Wickerhamomyces anomalus [7]. The inhibition zone (IZ) in series [8] was 18.5 mm; in series [9], 20 mm; in the series on Aspergillus parasiticus it was 28.7 mm; in the series with Botrytis cinerea [10], 31 mm; in the series on Rhodotorula mucilaginosa, 28.5 mm; in the series on Plenodomus tracheiphilus, 31.8 mm. In addition, the inhibition zone (IZ) in the series with Alternaria alternata [11] turned out to be 32.2 mm; with Fusarium incarnatum it was 27 mm; in the series with Alternaria citri, 30 mm; in the series with Botrytis cinerea [12], 31.2 mm; in series [13] it was 21.7 mm; in the series on Fusarium acuminatum, 20.8 mm. Moreover, the inhibition zone (IZ) in the series with Starmera dryadoides was found to be 19 mm; in [14], 37.3 mm; in the series with Fusarium verticillioides, 18.7 mm; in the series on Kluyveromyces lactis, 18 mm; in the series on Fusarium oxysporum [15] it was 20 mm; in the series on Cladosporium cucumerinum, 32.7 mm. Also, the inhibition zone (IZ) with Fusarium graminearum came to 25.9 mm; in [16], 18.3 mm; with Wickerhamomyces anomalus [17], 18.8 mm. Further, the Activity with Fusarium subglutinans amounted to 24 mm; in the series on Pichia kluyveri, 16.5 mm.
